Assay results published in ChEMBL document CHEMBL1146543, “New antimycobacterial and antimalarial 8,9-secokaurane diterpenes from Croton kongensis” (J Nat Prod, 2003).
Converted amounts (≈) assume the structure as drawn.

Tests used:
Plasmodium falciparum = assay: Antimalarial activity against multidrug-resistant Plasmodium falciparum K1 by [3H]hypoxanthine uptake; format: functional, organism-based
Method in brief: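 Parasites kept in continuous in vitro culture (Trager–Jensen method); microculture radioisotope assay with growth read as [3H]-hypoxanthine uptake.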

KB = assay: Cytotoxicity against human KB cells; format: functional, cell-based
Method in brief: (§1)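 Colorimetric cytotoxicity assay run on Vero, KB and BC cell lines, with ellipticine as the reference compound. The result is reported as IC50.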

[1] = Cytotoxicity against human BC cells; format: functional, cell-based; method in brief: as §1
Vero = assay: Cytotoxicity against african green monkey Vero cells; format: cell-based; conditions: Chlorocebus sabaeus; method in brief: as §1
[2] = test system: Mycobacterium tuberculosis; assay: Antimycobacterial activity against Mycobacterium tuberculosis H37Ra by Microplate Alamar Blue Assay; format: functional
Method in brief: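 Microplate Alamar Blue assay with MIC as the endpoint; isoniazid and kanamycin sulfate were run as reference drugs.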

## C[C@@H]1CC[C@H]2[C@@H](C)C(=O)O[C@@H]3O[C@@]4(C)CC[C@@H]1[C@]32OO4 [ARTEMISININ]
Plasmodium falciparum
  IC50: 0.001 µg/mL (≈ 0.00354 µM)

## Cc1c2ccncc2c(C)c2c1[nH]c1ccccc12 [ELLIPTECINE]
KB
  IC50: 0.2 µg/mL (≈ 0.812 µM)
[1]
  IC50: 0.2 µg/mL (≈ 0.812 µM)
Vero
  IC50: 0.2 µg/mL (≈ 0.812 µM)

## NC[C@H]1O[C@H](O[C@H]2[C@H](O)[C@@H](O[C@H]3O[C@H](CO)[C@@H](O)[C@H](N)[C@H]3O)[C@H](N)C[C@@H]2N)[C@H](O)[C@@H](O)[C@@H]1O.O=S(=O)(O)O [KANAMYCIN SULFATE]
[2]
  MIC: 2 µg/mL
